Bioassay records: PubChem, several laboratories
NPR1 activator = GC-A (human) enzyme activation. P16066. HEK293 GC-A cells, cGMP TR-FRET, EC30 ANP; 0% at EC30 ANP, 100% saturating ANP. activation, % at 10 µM. 370,000 compounds, 0.14% hits. AID 1671463; in the data active = activation above about 40%
GalR3 antagonist = human GalR3 antagonism; O60755; HEK293 GalR3-CNG cAMP membrane potential fluorescence; galR3 body fused to GalR1 C-terminus; inhibition, % at 3 µM; 360,000 compounds, 0.44% hits;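 active = inhibition above the screen-wide average plus 3 SD, cut at about 13% in these data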;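 note: forskolin and galanin both at EC90 stimulate the cells; cAMP rise reported by CNG channel membrane potential dye signal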
Target sequence (O60755 1-299 limits assumed): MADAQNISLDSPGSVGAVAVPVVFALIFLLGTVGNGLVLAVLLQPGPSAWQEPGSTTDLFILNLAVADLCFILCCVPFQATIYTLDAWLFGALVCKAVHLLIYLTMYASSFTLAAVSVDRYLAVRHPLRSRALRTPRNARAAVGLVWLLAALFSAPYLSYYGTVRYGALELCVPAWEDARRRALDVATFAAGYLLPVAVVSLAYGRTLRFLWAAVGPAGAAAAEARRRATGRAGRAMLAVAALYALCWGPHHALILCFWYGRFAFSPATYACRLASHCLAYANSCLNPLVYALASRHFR
NPR2 activator = GC-B (human) receptor activation; HEK293-GC-B cells, CNP EC30, cGMP TR-FRET; 0% at EC30 CNP, 100% saturating CNP; activation, % at 10 µM; 370,000 compounds, 0.11% hits; AID 1920062;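 active = activation at 10 µM reaching about 35% in either raw or pattern-adjusted values, limit read from the data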
Arr AP2 block = blocks beta-arrestin peptide binding to AP2 adaptin | FITC-arrestin peptide / GST-AP2 beads, flow cytometry; AP2 beta2 appendage carries R879A mutation | inhibition, % at 10 µM | 340,000 compounds, 0.31% hits | AID 504490;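 active = inhibition above a set limit, near 3 SD of compounds lacking own fluorescence, cut at about 54% in these data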
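System: GST-AP2 R879A glutathione beads; medium: PBS, Tween 20 0.05%, BSA 0.1%; reagent: fluorescein-tagged arrestin peptide at 50 nM final; schedule: pre-incubation 12 min, peptide binding 1 h, room temperature; detection: flow cytometry, FL1 (488/535 nm); read-out: inhibition as reduced fluorescein signal on beads, percent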
GalR3 conf = GalR3 (human) antagonism, confirmation. shares compounds with GalR3 antagonist. HEK293 GalR3 CNG cAMP biosensor, membrane potential fluorescence; galR3 fused to GalR1 carboxy tail; challenged with forskolin and galanin at EC90. inhibition, % at 3 µM. 1,600 compounds, 59% hits. AID 652245;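 active = inhibition above the primary screen's cutoff, the mean inhibition of all screened compounds plus 3 SD, cut at about 13% in these data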
CNG parental = acts as nonspecific agonist in parental HEK-CNG cells; shares compounds with GalR3 antagonist; 1,600 compounds, 10% hits; activation, % at 3 µM; HEK293-CNG parental cells, cAMP membrane potential fluorescence; normalised: DMSO wells 0%, forskolin wells 100%; AID 652268; in the data active = activation above about 1.3%
A number is an active result; 0 = inactive; - = no result given. Shown are actives, neighbours in structure and some others; about 0.94% of the full set was active somewhere.

SMILES	NPR1 activator	GalR3 antagonist	NPR2 activator	Arr AP2 block	GalR3 conf	CNG parental
CC(=O)C1=C(C)N(Cc2ccc(Cl)cc2)C(=S)NC1c1ccc(Cl)cc1 (centres undefined)	0	0	0	-	-	-
COc1cccc(-c2c(C(=O)N/N=C/c3sccc3C)nnn2-c2nonc2N)c1	0	-	0	0	0	0
CCOc1ccc(-c2cc(C(=O)Nc3ccc(C)c(NS(C)(=O)=O)c3)[nH]n2)c(C)c1	0	13.8	0	-	99.1	0
COc1ccc(NS(=O)(=O)c2cccc(NC(=O)c3ccc(Cl)nc3)c2)cc1	0	82.2	0	0	96.5	0
Cc1cc(C(=O)Nc2ccc(N3CCOCC3)cc2)c2ccccc2n1	0	0	0	0	-	-
CCC1CCCCN1C(=O)n1ncc(C(O)(c2ccccc2)c2ccccc2)n1 (centres undefined)	0	-	0	-	-	-
CCc1ccc(C(=O)CSc2ncn[nH]2)cc1	0	54.4	0	0	22.5	0
O=C(CSc1nc2ccccc2s1)Nc1ccc(N2CCOCC2)c(Cl)c1	0	0	0	-	-	-
Fc1ccc(C2Nc3cccc4cccc(c34)N2)cc1	0	0	0	0	-	-
O=C(CSc1nc(O)c(-c2ccccc2)c(=O)[nH]1)N1CCOCC1	0	0	0	0	-	-
Cc1ccc(C(=O)NCC(=O)Nc2ccc3c(c2)CCC3)cc1C	0	0	0	0	-	-
C[n+]1c(-c2ccc(C=NNC(=O)c3ccc(C(=O)NN=Cc4ccc(-c5cn6ccccc6[n+]5C)cc4)cc3)cc2)cn2ccccc21	0	0	0	0	-	-
CC(C)(C)OC(=O)NCCc1nnc(SCC(=O)Nc2cccc(Cl)c2)o1	0	0	0	0	-	-
O=c1c2[nH]c3ccccc3c2ncn1CCC1=CCCCC1	0	0	0	0	-	-
NC(=O)c1ccc(N2CCN(S(=O)(=O)c3ccccc3)CC2)c([N+](=O)[O-])c1	0	32.5	0	0	115.6	0
NC(=O)c1c(N)[nH]c(C(=O)c2ccccc2)c1-c1ccc(Br)cc1	0	0	0	-	-	-
O=C1C(CN2CCCC2)CCCC1CN1CCCC1 (centres undefined)	0	15	0	0	0	0
Cc1ccc(C2C3=C(CC(C)(C)CC3=O)N=C3c4ccccc4C(=O)C32)cc1 (centres undefined)	0	15.3	0	0	30.6	0
CC1(C)CC(N2CCCCC2)=CC(=[N+]2CCCCC2)C1	0	47.2	0	0	12.6	0
Cc1ccc(C(=O)Nc2cccnc2)cc1S(=O)(=O)N1CCOCC1	0	0	0	0	-	-
CCC1CCCCN1C(=O)c1cc(COc2ccc3ncccc3c2)on1 (centres undefined)	0	71	0	0	112	0
CCC(C)[C@H](NC(=O)[C@H](Cc1ccccc1)NC(=O)OC(C)(C)C)C(=O)NCc1ccccc1Br (some centres undefined)	0	-	0	-	-	-
CCOC(=O)C1=C(C)NC2=C(C(=O)CCC2)C1c1ccc(O)c(OCC)c1 (centres undefined)	0	16.5	0	0	23.8	0
C[C@@H]1CN([C@H](C)CO)C(=O)c2c(c3ccccc3n2C)-c2ccccc2CO[C@@H]1CN(C)C(=O)CCN(C)C	0	0	0	-	-	-
COc1ccc(NC(=O)CCn2c(=S)[nH]c3ccccc3c2=O)cc1OC	0	0	0	0	-	-
SMILES	NPR1 activator	GalR3 antagonist	NPR2 activator	Arr AP2 block	GalR3 conf	CNG parental
Cc1ccc(-n2ncc3c(N4CCCC4)ncnc32)c(C)c1	0	0	0	0	-	-
O=C(c1cc(COc2cccc3cnccc23)on1)N1CCCC(CCCO)C1 (centres undefined)	0	96.8	0	0	104.0	0
COc1ccccc1NS(=O)(=O)c1ccc(C)c(C(=O)NC2CCN(Cc3ccccc3)CC2)c1	0	32.5	0	0	81.3	0
CCc1ccc(NC(=O)C2CCN(S(=O)(=O)c3ccc4c(c3)CC(C)N4C(C)=O)CC2)cc1 (centres undefined)	0	38.5	0	0	0	0
Cc1ccc(C)c(N(C)C(=O)c2cc3c(=O)[nH]c4ccc(C)cc4c3s2)c1	0	16	37	0	19	3.2
CCOCCCNS(=O)(=O)c1ccc(NC(=O)c2ccccc2)cc1	-	65	-	0	0	0
Cc1ccc(S(=O)(=O)Nc2ccccc2C(=O)Nc2nc(-c3ccc(F)cc3)cs2)cc1	0	90.1	0	0	114.1	0
COc1ccc(NS(=O)(=O)c2ccc(NC(=O)c3ccc(N(C)S(C)(=O)=O)cc3)cc2)c(OC)c1	0	99	0	0	107	0
Cc1ccc(S(=O)(=O)N2CCCc3nc(C)c(C)cc32)cc1	0	0	0	-	-	-
CC1(C)CC(=O)C2=C(C1)NC1=C(C(=O)c3ccccc31)C2c1ccc(O)cc1 (centres undefined)	0	34	0	0	60	0
COc1ccc(-c2c3c(=O)n(C)c(=O)n(C)c3cn2-c2cc(OC)ccc2OC)cc1	0	18.1	0	0	20.0	0
Oc1ccc(C(c2nnnn2CCc2ccccc2)N2CCN(c3nc4ccccc4s3)CC2)cc1 (centres undefined)	0	23	0	0	0	0
CCc1cc(C(=O)c2ccccc2OC)c(N)s1	0	0	0	0	-	-
COc1ccccc1C(=O)Nc1cc2c(cc1C(=O)O)OCCCO2	0	13	0	0	0	0
COc1cc(-c2cnc3c(NC=O)cc(-c4ccccc4)cn23)cc(OC)c1OC	0	0	0	-	-	-
CCOc1ccc(-c2[nH]nc3c2C(c2cccnc2)C(C#N)=C(N)O3)cc1 (centres undefined)	0	15.9	0	0	0	0
Fc1ccccc1CNC(=S)NC1CCCCC1	0	0	0	0	-	-
Cc1ccc(/C=C/C(=O)Nc2ccc(S(=O)(=O)Nc3ncccn3)cc2)cc1	0	13	0	0	0	0
COCCCNC(=O)C(=O)Nc1ccc2c(c1)N(S(=O)(=O)c1cccs1)CCC2	0	16	0	0	0	2.1
Cc1cc(/C=C(\C#N)C(=O)NCc2ccco2)c(C)n1-c1ccc(C(=O)O)cc1	0	-	0	0	0	0
Cc1cc(C)n2nc(C(=O)NCc3ccccc3)nc2n1	0	-	0	0	0	0
Cc1ccccc1C(=O)N[C@H](C(=O)N1CCC[C@H]1C(=O)NCCc1ccccc1Cl)C(C)C	0	0	0	-	-	-
CC(=O)Nc1ccccc1OCC(=O)c1cc(C)n(Cc2cccs2)c1C	0	83	0	0	98	0
